Results as given in ChEMBL document CHEMBL3045357, “DNA adducts as biomarkers for oxidative and genotoxic stress from pesticides in crop plants” (J Agric Food Chem, 2008).

Experiments:
Assay type in all cases: organism-based
Conditions in all cases: in vivo, other, 336 h
[1] = tested on: Glycine max; assay: Genotoxicity in Glycine max (soybean) exposed to compound through spray 4 times over 2 weeks assessed as relative adduct level A3 measured per 10^9 nucleotides using HX-dG internal standard using [32P]labeling based autoradiography relative to untreated control
Procedure, shortened: (§1)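 Plants (2–6 weeks grown), groups of 2–4, sprayed 4 times over 2 weeks with formulations diluted per label (chlorothalonil 1:256, carbaryl 1:64 in water); controls water-sprayed. DNA from 1 g leaf via DNeasy Maxi kit. 10 µg DNA digested with micrococcal nuclease/spleen phosphodiesterase (4 h, 37 °C), NP1-enriched (45 min, 37 °C), labelled with [γ-32P]ATP/T4 kinase (45 min, 37 °C).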

[2] = tested on: Glycine max; assay: Genotoxicity in Glycine max (soybean) exposed to compound through spray 4 times over 2 weeks assessed as relative adduct level A3 measured per 10^9 nucleotides using [32P]labeling based autoradiography relative to untreated control; procedure, shortened: as §1
[3] = tested on: Glycine max; assay: Genotoxicity in Glycine max (soybean) exposed to compound through spray 4 times over 2 weeks assessed as relative adduct level A2 measured per 10^9 nucleotides using [32P]labeling based autoradiography relative to untreated control; procedure, shortened: as §1
[4] = tested on: Glycine max; assay: Genotoxicity in Glycine max (soybean) exposed to compound through spray 4 times over 2 weeks assessed as relative adduct level A1 measured per 10^9 nucleotides using [32P]labeling based autoradiography relative to untreated control; procedure, shortened: as §1
[5] = tested on: Glycine max; assay: Genotoxicity in Glycine max (soybean) exposed to compound through spray 4 times over 2 weeks assessed as HNE-dG adducts using [32P]labeling based autoradiography (reference value: 34 cpm); procedure, shortened: as §1
[6] = tested on: Glycine max; assay: Genotoxicity in Glycine max (soybean) exposed to compound through spray 4 times over 2 weeks assessed as relative adduct level A2 measured per 10^9 nucleotides using HX-dG internal standard using [32P]labeling based autoradiography relative to untreated control; procedure, shortened: as §1
[7] = tested on: Glycine max; assay: Genotoxicity in Glycine max (soybean) exposed to compound through spray 4 times over 2 weeks assessed as relative adduct level A1 measured per 10^9 nucleotides using HX-dG internal standard using [32P]labeling based autoradiography relative to untreated control; procedure, shortened: as §1
[8] = tested on: Glycine max; assay: Genotoxicity in Glycine max (soybean) exposed to compound through spray 4 times over 2 weeks assessed as HX-dG adducts using [32P]labeling based autoradiography; procedure, shortened: as §1
[9] = tested on: Glycine max; assay: Genotoxicity in Glycine max (soybean) exposed to compound through spray 4 times over 2 weeks assessed as HNE-dG adducts measured per 10^9 nucleotides using [32P]labeling based autoradiography (reference value: 2 no unit); procedure, shortened: as §1
[10] = tested on: Glycine max; assay: Genotoxicity in Glycine max (soybean) exposed to compound through spray 4 times over 2 weeks assessed as HX-dG adducts measured per 10^9 nucleotides using [32P]labeling based autoradiography; procedure, shortened: as §1
[11] = tested on: Glycine max; assay: Genotoxicity in Glycine max (soybean) exposed to compound through spray 4 times over 2 weeks assessed as relative adduct level A5 measured per 10^9 nucleotides using HX-dG internal standard using [32P]labeling based autoradiography relative to untreated control; procedure, shortened: as §1
[12] = tested on: Glycine max; assay: Genotoxicity in Glycine max (soybean) exposed to compound through spray 4 times over 2 weeks assessed as relative adduct level A4 measured per 10^9 nucleotides using HX-dG internal standard using [32P]labeling based autoradiography relative to untreated control; procedure, shortened: as §1
[13] = tested on: Glycine max; assay: Genotoxicity in Glycine max (soybean) exposed to compound through spray 4 times over 2 weeks assessed as relative adduct level A5 measured per 10^9 nucleotides using [32P]labeling based autoradiography relative to untreated control; procedure, shortened: as §1
[14] = tested on: Glycine max; assay: Genotoxicity in Glycine max (soybean) exposed to compound through spray 4 times over 2 weeks assessed as relative adduct level A4 measured per 10^9 nucleotides using [32P]labeling based autoradiography relative to untreated control; procedure, shortened: as §1

Row | Compound | Activity [1] | Activity [2] | Activity [3] | Activity [4] | Activity [5] | Activity [6] | Activity [7] | Activity [8] | Activity [9] | Activity [10] | Activity [11] | Activity [12] | Activity [13] | Activity [14]
1 | CC(C)[C@H](C(=O)O[C@H](C#N)c1cccc(Oc2ccccc2)c1)c1ccc(Cl)cc1 | 7857 cpm | 154 | 49 | 26 | 3062 cpm | 2477 cpm | 1344 cpm | 8264 cpm | 60 | 215 | – | – | – | –
2 | CNC(=O)Oc1cccc2ccccc12 [CARBARIL] | 809 cpm | 16 | 11 | 11 | 2956 cpm | 571 cpm | 569 cpm | 6310 cpm | 58 | 164 | 2767 cpm | 773 cpm | 54 | 15
